Test results published in ChEMBL document CHEMBL5634075, “An electrophilic fragment screening for the development of small molecules targeting caspase-2” (Eur J Med Chem, 2023).
Where “and” joins values, the source holds several entries; their conditions need not be identical. Equal values may be shown once. Calls of active or inactive are those of the source. The calls are words filed in the database; no cut-off is given here. Where a SMILES comes first, the peptide text is derived from it.

What was measured:
[1] = target: T1, Caspase-2 (Homo sapiens) (UniProt P42575); assay: Inhibition of recombinant caspase-2 (unknown origin) at 12.5 uM using Z-VDVAD-AFC as substrate measured after 40 mins by fluorescence assay relative to control
T1 sequence (whole entry): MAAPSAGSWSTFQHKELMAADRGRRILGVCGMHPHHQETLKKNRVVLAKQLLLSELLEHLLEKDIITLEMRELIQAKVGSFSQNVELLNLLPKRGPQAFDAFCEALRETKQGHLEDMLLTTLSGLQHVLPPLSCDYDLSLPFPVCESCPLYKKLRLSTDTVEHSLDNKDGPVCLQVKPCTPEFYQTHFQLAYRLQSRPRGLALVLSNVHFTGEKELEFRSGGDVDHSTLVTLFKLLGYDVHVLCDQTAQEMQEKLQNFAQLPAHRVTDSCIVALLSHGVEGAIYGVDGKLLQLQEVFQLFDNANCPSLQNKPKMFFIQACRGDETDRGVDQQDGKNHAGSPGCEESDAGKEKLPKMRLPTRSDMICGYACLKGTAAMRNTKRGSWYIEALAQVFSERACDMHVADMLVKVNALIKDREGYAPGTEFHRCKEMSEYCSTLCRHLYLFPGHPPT
Outline: (§1)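 Two-point single-run screen in duplicate at 12.5 and 6.25 µM. Then 5 µM Z-VDVAD-AFC, 40 min at 37 °C, stopped with 5 M acetic acid. AFC fluorescence read at ex 400/em 505 nm, corrected for buffer+protein background.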

[2] = target: T1, Caspase-2 (Homo sapiens); assay: Inhibition of recombinant caspase-2 (unknown origin) at 6.25 uM using Z-VDVAD-AFC as substrate measured after 40 mins by fluorescence assay relative to control; outline: as §1
[3] = target: T2, Caspase-2 (Homo sapiens, UniProt P42575); assay: Inhibition of recombinant caspase-2 (unknown origin) using Z-VDVAD-AFC as substrate measured after 40 mins by fluorescence assay
T2 sequence (P42575 whole entry): T1 sequence (whole entry)
Outline: (§2)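 Ten-point curves in duplicate, 0.4 nM–100 µM. Enzyme (5 nM caspase-2 or cp-caspase-2) in MES pH 6.5 buffer with 10 mM DTT, preincubated with compound 40 min at 37 °C. Then 5 µM Z-VDVAD-AFC. AFC read at ex 400/em 505 nm every 3 min for 1 h. Background-corrected 40-min values fitted to four-parameter sigmoidal curves. Mean ± SEM of N independent experiments.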

[4] = species on record: Homo sapiens; assay: Selectivity ratio of IC50 for recombinant caspase-3 (unknown origin) to recombinant caspase-2 (unknown origin)
[5] = target: T1, Caspase-2 (Homo sapiens); assay: Irreversible inhibition of recombinant caspase-2 (unknown origin) assessed as ratio of Kinact/Ki using Z-VDVAD-AFC as substrate measured after 40 mins by fluorescence assay
Outline: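 Caspase-2 kinetic fluorometric assay with Z-VDVAD-AFC. kOBS values obtained from progress curves at four or more inhibitor concentrations. kinact/Ki then derived by two-step irreversible secondary regression (Copeland).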

[6] = target: T1, Caspase-2 (Homo sapiens); assay: Covalent irreversible binding affinity to recombinant caspase-2 (unknown origin) assessed as modification at Cys320 residue measured after 1 hr by trypsin digestion based UPLC-MS/MS analysis
Outline: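 Recombinant caspase-2 (34 µM, 15 µL) mixed with test compound (1 µL of 10 mM DMSO stock), brought to 50 µL in MES pH 6.5 caspase-2 buffer, 1 h at 37 °C. Then iodoacetamide (62 mM final) 1 h dark RT. Samples denatured in 8 M urea/5 mM DTT and re-alkylated with IAD. Trypsin digestion overnight at 37 °C with 10% acetonitrile. C18 desalting, then gradient LC-MS/MS peptide sequencing.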

[7] = target: T3, Caspase-3 (Homo sapiens, UniProt P42574); assay: Inhibition of recombinant caspase-3 (unknown origin) using Ac-DEVD-AFC as substrate measured after 40 mins by fluorescence assay
T3 sequence (P42574 whole entry): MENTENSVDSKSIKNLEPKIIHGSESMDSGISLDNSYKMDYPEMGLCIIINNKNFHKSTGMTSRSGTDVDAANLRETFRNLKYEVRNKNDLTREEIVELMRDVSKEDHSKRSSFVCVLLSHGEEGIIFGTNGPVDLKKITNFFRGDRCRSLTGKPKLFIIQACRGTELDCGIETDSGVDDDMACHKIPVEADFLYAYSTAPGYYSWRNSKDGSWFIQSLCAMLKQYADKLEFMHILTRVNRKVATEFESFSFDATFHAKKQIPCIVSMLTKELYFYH

[8] = target: T3, Caspase-3; assay: Inhibition of recombinant caspase-3 (unknown origin) at 125 uM using Ac-DEVD-AFC as substrate measured after 40 mins by fluorescence assay relative to control; settings: recombinant caspase-3, probe Ac-DEVD-AFC
[9] = target: T3, Caspase-3; assay: Inhibition of recombinant caspase-3 (unknown origin) at 62.5 uM using Ac-DEVD-AFC as substrate measured after 40 mins by fluorescence assay relative to control; settings: recombinant caspase-3, probe Ac-DEVD-AFC
[10] = target: T2, Caspase-2; assay: Inhibition of recombinant cp-caspase-2 (unknown origin) using Z-VDVAD-AFC as substrate measured after 40 mins by fluorescence assay; outline: as §2
[11] = target: T1, Caspase-2 (Homo sapiens); assay: Covalent irreversible binding affinity to recombinant caspase-2 (unknown origin) assessed as modification at Cys320 residue […] measured after 1 hr by trypsin digestion based UPLC-MS/MS analysis
Outline: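 Recombinant caspase-2 (34 µM stock) incubated 1 h at 37 °C with compound (10 mM DMSO stock) in pH 6.5 MES buffer with NaCl, CHAPS, sucrose and 10 mM DTT. Free cysteines were capped with iodoacetamide (62 mM final, 1 h, dark, RT). Samples were dried, denatured in 8 M urea/DTT, re-alkylated, trypsin-digested overnight at 37 °C, C18-desalted and analysed by gradient LC-MS/MS peptide sequencing.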

[12] = system: HepG2; assay: Induction of GSH depletion in human HepG2 cells at <10 uM measured after 22 hrs by GSH-glo luminescence assay; assay type: functional, cell-based
Outline: (§3)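 HepG2 cells at 250 cells/well, 1536-well format, settled 4 h at 37 °C and 5% CO2. Compound added (50 nL), 22 h incubation. Medium removed by centrifugation. GSH-Glo reagent 30 min at RT, then Luciferin Detection Reagent 15 min at RT. Luminescence read.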

[13] = system: HepG2; assay: Induction of GSH depletion in human HepG2 cells at >10 uM measured after 22 hrs by GSH-glo luminescence assay; assay type: functional, cell-based; outline: as §3
[14] = system: HepG2; assay: Cytotoxicity against human HepG2 cells assessed as reduction in cell viability measured after 22 hrs by cell-titer glo assay; assay type: functional, cell-based
Outline: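 HepG2 cells at 250 cells/well, 1536-well format, settled 4 h at 37 °C and 5% CO2. Compound added acoustically (50 nL), 22 h at 37 °C. CellTiter-Glo reagent added, 15 min at room temperature, then luminescence read.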

[15] = system: HepG2; assay: Induction of GSH depletion in human HepG2 cells measured after 22 hrs by GSH-glo luminescence assay; settings: HepG2, 22 h, read-out: pIC50 (converted)

Structure (SMILES)	inhibition [1] [%]	inhibition [2] [%]	IC50 [3]	Ratio IC50 [4]	Ratio [5]	Activity [6]	IC50 [7]	inhibition at 40 min, 125 µM [8] [%]	inhibition at 40 min, 62.5 µM [9] [%]	IC50 [10] [µM]	Activity [11]	Activity [12]	Activity [13]	Activity [14]	IC50 ([14]; HepG2, 22 h) [µM]	IC50 [15] [µM]
O=C(CCl)Nc1ccc(NC(=O)c2cccs2)cc1	93	92	1.29 µM	7	5.86 10^4/M/s	Active	9.55 µM	30	24	–	–	–	–	–	–	–
CC(=O)N[C@H](C(=O)N[C@@H](CC(=O)O)C(=O)N[C@H](C(=O)N[C@@H](C)C(=O)N[C@H](C=O)CC(=O)O)C(C)C)C(C)C (Ac-VDVAD-aldehyde)	–	–	–	–	–	–	–	–	–	0.0479	–	–	–	–	–	–
NC(=O)CI	–	–	–	–	–	–	–	–	–	–	Active	–	–	–	–	–
CN1C(=O)CN(C(=O)CCl)c2ccc(Br)cc21	79	62	3.16 µM	> 16	–	Active	> 50.1 µM	14	0	6.03	–	inactive	Active	Active	–	–
Cc1nc(-c2ccc3c(c2)CCN3C(=O)CCl)cs1	89	79	1.82 µM and 3.39 µM	–	–	Active	35.5 µM and > 31.6 µM	16	10	4.9	–	–	–	–	2.24	1.78
O=C1CN(C(=O)CCl)c2ccccc2N1	92	86	1.07 µM and 3.31 µM	27	4.49 10^4/M/s	Active	28.8 µM	90	59	–	–	inactive	Active	Active	–	–
COc1ccc2nc(NC(=O)CCl)sc2c1	79.7	–	5.25 µM	> 12	–	–	> 63.1 µM	21.7	–	–	–	–	–	–	–	–
